From BindingDB's records for doi:10.1021/acsmedchemlett.1c00308 (Uniformed Services University of The Health Sciences, 2021)

Tested on: ERG (ERG oncoprotein, ETS transcription factor) in VCaP cells
Assay: Inhibition of ERG in human VCaP cells after 48 hrs by Western blotting analysis
How it was run: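 In VCaP prostate cancer cells, ERG and RIOK2 protein levels were measured by Western blot after treatment. IC50 values were derived from the concentration-response of protein inhibition.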

Structure (SMILES) | IC50 [nM]
O=S(=O)(O)c1cccc2c(S(=O)(=O)O)cccc12 | > 500
Oc1ccc2ccccc2c1/N=N/c1nccs1 [DNDI1417016] | 310
